Reference: ChEMBL document CHEMBL4706730, “A Set of Highly Sensitive Sirtuin Fluorescence Probes for Screening Small-Molecular Sirtuin Defatty-Acylase Inhibitors” (ACS Med Chem Lett, 2021)
Calls of active or inactive are those of the source. The rule behind the calls is not given here.

How the values were obtained:
[1] = target: T1, NAD-dependent protein deacetylase sirtuin-3, mitochondrial (Homo sapiens) (UniProt Q9NTG7); test: (§1) Inhibition of 5-(3-((1r,4r)-4-((5S,8S,11S,14S,17S,20S,29S)-11-((1H-imidazol-4-yl)methyl)-1,33-diamino-5-carbamoyl-17-(4-(4-(4-((4-(dimethylamino)phenyl)diazenyl)phenyl)butanamido)butyl)-8,14-bis(3-guanidinopropyl)-20-methyl-7,10,13,16,19,22,25,28-octaoxo-6,9,12,15,18,21,24,27-octaazatritriacontan-29-ylcarbamoyl)cyclohexyl)thioureido)-2-(6-hydroxy-3-oxo-3H-xanthen-9-yl)benzoic acid binding to SIRT3 (unknown origin) at 50 uM measured after 2 hrs in presence of NAD+ by fluorometric method
T1 sequence (whole entry): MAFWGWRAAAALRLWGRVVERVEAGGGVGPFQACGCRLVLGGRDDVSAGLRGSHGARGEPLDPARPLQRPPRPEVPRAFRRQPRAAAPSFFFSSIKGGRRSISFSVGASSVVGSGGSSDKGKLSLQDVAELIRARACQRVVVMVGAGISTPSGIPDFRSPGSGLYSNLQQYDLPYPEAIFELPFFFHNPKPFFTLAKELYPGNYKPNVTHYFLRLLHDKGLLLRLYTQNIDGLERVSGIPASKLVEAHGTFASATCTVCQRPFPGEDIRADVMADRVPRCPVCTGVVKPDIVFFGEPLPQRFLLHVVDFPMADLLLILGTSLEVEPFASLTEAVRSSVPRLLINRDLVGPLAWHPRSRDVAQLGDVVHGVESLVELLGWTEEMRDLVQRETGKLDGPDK

[2] = target: T2, NAD-dependent protein deacetylase sirtuin-2 (Homo sapiens, UniProt Q8IXJ6); test: Inhibition of SIRT2 deacetylation activity (unknown origin) using FLUOR DE LYS SIRT2 peptide as substrate incubated for 2 hrs in presence of NAD+ measured at 5 mins interval for 20 mins by fluorescence assay
T2 sequence (Q8IXJ6 whole entry): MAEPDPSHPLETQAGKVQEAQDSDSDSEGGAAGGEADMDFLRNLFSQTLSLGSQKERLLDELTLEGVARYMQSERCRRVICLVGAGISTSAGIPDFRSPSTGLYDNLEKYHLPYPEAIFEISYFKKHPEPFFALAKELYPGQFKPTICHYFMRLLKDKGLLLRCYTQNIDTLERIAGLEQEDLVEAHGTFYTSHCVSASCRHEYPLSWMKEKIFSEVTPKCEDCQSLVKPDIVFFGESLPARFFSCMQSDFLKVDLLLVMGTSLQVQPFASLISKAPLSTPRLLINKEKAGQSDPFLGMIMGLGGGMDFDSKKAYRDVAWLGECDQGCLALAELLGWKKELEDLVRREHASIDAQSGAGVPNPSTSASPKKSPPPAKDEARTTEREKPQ

[3] = target: T3, NAD-dependent protein deacetylase sirtuin-1 (Homo sapiens) (UniProt Q96EB6); test: as §1, with “SIRT1” for “SIRT3”
T3 sequence (whole entry): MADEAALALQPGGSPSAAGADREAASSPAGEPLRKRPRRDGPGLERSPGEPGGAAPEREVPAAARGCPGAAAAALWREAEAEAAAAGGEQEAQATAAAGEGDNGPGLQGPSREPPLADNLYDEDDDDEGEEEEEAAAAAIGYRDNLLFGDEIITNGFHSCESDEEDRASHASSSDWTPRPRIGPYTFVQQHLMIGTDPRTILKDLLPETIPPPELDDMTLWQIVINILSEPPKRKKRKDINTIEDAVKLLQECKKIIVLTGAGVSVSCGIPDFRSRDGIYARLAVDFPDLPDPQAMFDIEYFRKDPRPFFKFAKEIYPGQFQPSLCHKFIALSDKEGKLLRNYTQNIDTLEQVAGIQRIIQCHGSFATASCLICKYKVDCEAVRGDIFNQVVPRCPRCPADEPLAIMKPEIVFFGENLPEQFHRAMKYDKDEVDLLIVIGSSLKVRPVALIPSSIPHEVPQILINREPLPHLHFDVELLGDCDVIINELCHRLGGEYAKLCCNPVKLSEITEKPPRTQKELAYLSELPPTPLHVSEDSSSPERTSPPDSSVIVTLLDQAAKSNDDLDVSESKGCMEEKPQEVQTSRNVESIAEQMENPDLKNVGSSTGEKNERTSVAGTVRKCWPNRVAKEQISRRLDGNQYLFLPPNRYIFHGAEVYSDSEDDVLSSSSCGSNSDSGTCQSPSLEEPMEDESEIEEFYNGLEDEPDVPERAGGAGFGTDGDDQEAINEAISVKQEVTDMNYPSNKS

[4] = target: T2, NAD-dependent protein deacetylase sirtuin-2; test: as §1, with “SIRT2” for “SIRT3”, “origin)” for “origin) at 50 uM”
In short: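 The second screen used the same SIRT2 one-step FRET probe conditions, validated at 2.92 nM SIRT2. Compounds were tested over a range of concentrations to check dose-dependency, and the IC50 was derived from the dose–response curve.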

[5] = target: T4, NAD-dependent protein deacetylase sirtuin-2 (Homo sapiens) (UniProt Q8IXJ6); test: as §1, with “SIRT2” for “SIRT3”, “10” for “50”, “method relative to control” for “method”
T4 sequence (whole entry): T2 sequence (Q8IXJ6 whole entry)
In short: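 In the primary library screen, 384-well plates held SIRT2 with the Dabcyl-BH/H4K16 one-step FRET probe. Each compound was tested at 10 μM with 0.5% DMSO, and inhibition was taken from the fluorescence signal.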

[6] = target: T4, NAD-dependent protein deacetylase sirtuin-2 (Homo sapiens); test: (§2) Inhibition of p53(Myr)-AMC binding to SIRT2 (unknown origin) incubated for 3 hrs in presence of NAD+ followed by trypsin addition and measured at 5 mins interval for 20 mins by fluorometric method; details: time 200.0 min
[7] = target: T2, NAD-dependent protein deacetylase sirtuin-2; test: as §2
[8] = target: NAD-dependent protein deacylase sirtuin-6 (Homo sapiens) (UniProt Q8N6T7); test: Inhibition of 5-[[(1r,4r)-4-[[(1S)-4-amino-1-[[(1S,2R)-1-[[(1S)-2-[[(1S)-1-[[(1S)-1-[[(1S)-2-[[(1S,2R)-1-[[2-(carboxymethylamino)-2-oxoethyl]carbamoyl]-2-hydroxypropyl]amino]-1-(hydroxymethyl)-2-oxoethyl]carbamoyl]-5-[3-[N-methyl-4-[(4-nitrophenyl)azo]anilino]propanoylamino]pentyl]carbamoyl]-4-guanidinobutyl]amino]-1-methyl-2-oxoethyl]carbamoyl]-2-hydroxypropyl]carbamoyl]-4-oxobutyl]carbamoyl]cyclohexyl]carbamothioylamino]-2-(3-hydroxy-6-oxoxanthen-9-yl)benzoic acid binding to SIRT6 (unknown origin) at 50 uM measured after 2 hrs in presence of NAD+ by fluorometric method
Chain of NAD-dependent protein deacylase sirtuin-6 (Homo sapiens) (Q8N6T7 whole entry): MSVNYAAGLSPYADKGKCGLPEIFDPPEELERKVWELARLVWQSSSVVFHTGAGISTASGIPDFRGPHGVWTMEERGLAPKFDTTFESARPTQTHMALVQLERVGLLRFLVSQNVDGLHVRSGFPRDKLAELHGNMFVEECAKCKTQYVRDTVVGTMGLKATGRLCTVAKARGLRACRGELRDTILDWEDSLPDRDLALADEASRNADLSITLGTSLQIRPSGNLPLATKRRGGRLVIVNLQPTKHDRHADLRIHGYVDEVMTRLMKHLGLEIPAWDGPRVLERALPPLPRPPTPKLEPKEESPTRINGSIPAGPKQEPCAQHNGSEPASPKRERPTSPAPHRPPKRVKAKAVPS

CCOC(=O)C[C@@H]1C[C@@H](C(C)C)[C@H](CNC(=O)c2cncnc2)C=C1C
inhibition [1]: inactive | IC50 [2]: 5.09 µM | inhibition [3]: inactive | IC50 [4]: 47.9 µM | inhibition [5]: > 35% | inhibition [6]: Dose-dependent effect | IC50 [7]: 44.4 µM | inhibition [8]: inactive
